Only some compounds are listed: those with a hit (about 4.1% of all), similar ones and a draw of the others.
MEKK2mut PB1 HTS – signal of MEK5 binding to mutant human MEKK2 PB1 domain | bead flow cytometry, Alexa488-MEK5 binding to MEKK2 mutant | percent response, % at 10 µM | hit rate 0.35% among 290,000 | AID 1530; in the data active = percent response above about 24%, passing the limit was not always enough
FID counter – displaces DNA intercalator in HCV helicase counter-screen | DNA fluorescent intercalator displacement, fluorescence | hit rate 0.17% among 290,000 | inhibition, % at 7.9 µM; in the data active = inhibition above about 37%;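 note: 0% = vehicle and 100% = reference compound; higher means more ethidium bromide displaced from hairpin DNA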
T cruzi inh – T. cruzi replication inhibition; AID 1885; inhibition, % (test concentration not listed); hit rate 1.4% among 300,000; T. cruzi beta-gal in NIH3T3, luminescence, 90 h;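 active = mean inhibition across valid replicates above about 55%, limit read from the data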;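 note: signal also drops with host cell toxicity which is not excluded here; 0% = plate median of DMSO wells and 100% = zero luminescence signal; higher percent means less beta-gal luminescence so fewer parasites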
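System: Mouse NIH/3T3 fibroblasts infected with β-gal-expressing T. cruzi Tulahuen C4 | Quantity: NIH/3T3 cells, 5,000 per well | Reagent: 5000 reporter trypomastigotes per well | Dosing: Compound pinned at 50 nL/well, DMSO | Schedule: 3 h host attachment, then at least 90 h co-culture | Detection: GalScreen luminescence, 60 min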
MEKK2wt PB1 HTS – raises or lowers MEK5 binding to wildtype human MEKK2 PB1 domain; Q9Y2U5; bead flow cytometry, Alexa488-MEK5 binding to MEKK2 WT; actives lie on both sides; binding response (% of control), % at 10 µM; hit rate 1.1% among 290,000; AID 1531; in the data active = binding response below about 67% or above about 130%
MEKK3 PB1 HTS – modulators (inhibitors or enhancers) of MEK5 binding to human MEKK3 PB1 domain; hit rate 1.4% among 290,000; AID 1529; Q99759; binding response (% of control), % at 10 µM; bead-based flow cytometry, Alexa488-MEK5 binding to MEKK3; actives lie on both sides; 0 = blocked by unlabeled MEK5, 100 = vehicle;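 active = binding response more than 3 SD above or below the average of its plate-row segment, actives on both sides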;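 note: Alexa488 bead fluorescence after subtracting the streptavidin-only scavenger bead signal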
Target sequence (Q99759 whole entry, looked up, the tested form may be a part): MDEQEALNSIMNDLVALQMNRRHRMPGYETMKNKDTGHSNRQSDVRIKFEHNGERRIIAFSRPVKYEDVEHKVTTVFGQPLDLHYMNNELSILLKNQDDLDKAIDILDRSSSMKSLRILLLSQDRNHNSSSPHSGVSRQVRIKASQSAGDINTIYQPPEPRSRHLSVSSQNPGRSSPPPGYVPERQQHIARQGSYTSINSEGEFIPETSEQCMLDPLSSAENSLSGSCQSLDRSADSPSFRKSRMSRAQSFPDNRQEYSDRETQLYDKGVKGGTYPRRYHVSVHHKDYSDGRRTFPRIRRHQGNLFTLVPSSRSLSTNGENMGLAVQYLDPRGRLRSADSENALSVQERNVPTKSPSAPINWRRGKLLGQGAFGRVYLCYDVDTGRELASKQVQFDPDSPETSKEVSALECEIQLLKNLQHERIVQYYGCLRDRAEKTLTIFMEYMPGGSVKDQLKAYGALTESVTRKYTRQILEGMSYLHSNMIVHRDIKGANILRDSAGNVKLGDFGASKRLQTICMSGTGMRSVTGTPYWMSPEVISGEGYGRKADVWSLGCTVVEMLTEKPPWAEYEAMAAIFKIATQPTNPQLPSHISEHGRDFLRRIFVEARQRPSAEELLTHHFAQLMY
NS3 helicase inh – blocks Hepatitis C virus NS3 helicase unwinding; hit rate 0.56% among 290,000; NS3 helicase DNA unwinding, Cy5 molecular beacon fluorescence; inhibition, % at 10.9 µM; AID 1800;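 active = inhibition above the mean of all tested compounds plus 3 SD, set per campaign, cut at about 35% in these data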;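 note: 0% = DMSO wells and 100% = thioflavine S control wells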
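System: NS3 helicase fragment of HCV / Schedule: 1 h at 25 °C / Control set: DMSO alone as 0% and 110 µM thioflavine S as 100% / Reagent: Cy5/quencher beacon DNA duplex and ATP to start / Technique: Cy5 fluorescence / Replication: singlicate / Evaluation: % inhibition of end-to-start signal ratio versus controls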
MEKK2wt confirm – raises or lowers MEK5 binding to wildtype human MEKK2, retest | shares compounds with MEKK3 PB1 HTS | bead flow cytometry, Alexa488-MEK5 binding to MEKK2 WT; actives lie on both sides | binding response (% of control), % at 10 µM | hit rate 2.4% among 5,900 | AID 1892; in the data active = binding response below about 16% or above about 210%; inactive = in between
MEKK2mut confirm – signal of MEK5 binding to mutant human MEKK2, retest; shares compounds with MEKK3 PB1 HTS; bead flow cytometry, Alexa488-MEK5 binding to MEKK2 mutant; percent response, % at 10 µM; hit rate 2% among 5,900; AID 1893; in the data active = percent response mostly above about 71%, no sharp cut-off; inactive = mostly below about 38%;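 note: higher means compound restores mutant binding toward wildtype level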
MEKK3-MEK5 inh – confirmation of inhibitors of MEK5 binding to human MEKK3 | shares compounds with MEKK3 PB1 HTS | bead flow cytometry, Alexa488-MEK5 binding to MEKK3; active compounds read low | binding response (% of control), % at 10 µM | hit rate 1.8% among 5,900 | AID 1894;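 active = binding response below 72% of control, or above a set upper limit, though filed actives all read lower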;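 note: 100% = DMSO only wells and 0% = binding blocked by excess unlabeled MEK5; lower values mean stronger disruption of MEK5 binding to MEKK3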
* marks the source's active call; other numbers are inactive results; / = no result given; [ ] = remark or other dose.

SMILES | MEKK2mut PB1 HTS | FID counter | T cruzi inh | MEKK2wt PB1 HTS | MEKK3 PB1 HTS | NS3 helicase inh | MEKK2wt confirm | MEKK2mut confirm | MEKK3-MEK5 inh
CC1=C(C(=O)Nc2ccccc2)C(c2ccc(C)o2)n2c(s/c(=C/c3ccccc3)c2=O)=N1 (stereo not drawn) | -11 | -4 | 28 | 86 | 82*[inhibitor] | 0 | 96 | -4 | 99
COC(=O)c1c(NC(=O)CN2C(=O)C(=O)N(CC(C)C)C2=O)sc2c1CCCCC2 | 14 | -5 | -1 | 108 | 105 | 1 | / | / | /
Cc1csc2sc(-c3ccnc(SCC(=O)NCc4ccccc4)n3)c(C)c12 | 27 | -32 | 2 | 112 | 130* | 3 | 103 | -2 | 102
CCCOC(=O)C[N+](C)(C)CCOC1CC2CCC1(C)C2(C)C (stereo not drawn) | -10 | 15 | 38 | 97 | 92 | -45 | / | / | /
CC1(C)CC(=O)c2cnc(NCc3ccco3)nc2C1 | -3 | -5 | / | 94 | 92 | 4 | / | / | /
COc1cccc(CNC(=O)CCCCCn2c(=S)[nH]c3ccc(N4CCOCC4)cc3c2=O)c1 | -1 | -1 | 1 | 105 | 130* | 7 | 96 | -7 | 98
COc1ccccc1C(=O)NCCC(=O)Nc1cccnc1 | -13 | -2 | 11 | 80 | 73*[inhibitor] | 4 | 105 | 0 | 102
Cc1cc(/C=C2/SC(=S)N(c3cccc(Cl)c3)C2=O)c(C)n1-c1cccnc1 | -2 | -6 | 21 | 87 | 98 | 7 | / | / | /
SC(COCc1ccccc1)CN1CCN(Cc2ccc3c(c2)OCO3)CC1 (stereo not drawn) | 42 | 19 | 55* | 142* | 108 | -67 | 168 | 31 | 107
Cc1ccc(S(=O)(=O)CC(=O)N2CC(C)OC(C)C2)cc1 (stereo not drawn) | 1 | -6 | -24 | 98 | 102 | 9 | / | / | /
CCOC(=O)/C(C#N)=C/c1ccc(OCC(=O)Nc2ccc(OC)cc2)c(OC)c1 | 4 | -1 | -14 | 119 | 124* | 2 | 100 | 0 | 99
CCc1nc2ccc(C(=O)NCCCN3CCN(c4ccccc4F)CC3)cc2nc1CC | 19 | 2 | 14 | 137* | 107 | -29 | 145 | 31 | 104
CC(C)(C)NC(=O)/C(=C/c1ccco1)c1ccccc1 | 2 | -25 | 28 | 102 | 102 | 15 | / | / | /
CC1CCC2(CC1)OCC1(CCC3(COC4(CCC(C)CC4)OC3)C1=O)CO2 (stereo not drawn) | 0 | -4 | -20 | 97 | 92 | -6 | / | / | /
CN(C)CCCN(C(=O)c1ccc2c(c1)CCCC2)c1nc2cc3c(cc2s1)OCO3 | 23 | 25 | 17 | 154* | 103 | -43 | 145 | 25 | 106
C#CCOCCOCCOCCNc1nc(N2CCN(C(=O)[C@H]([C@@H](C)CC)n3cc([C@@H](N)CC(C)C)nn3)CC2)nc(N2CCN(C(=O)[C@H]([C@@H](C)CC)n3cc([C@@H](N)CC(C)C)nn3)CC2)n1 | 87* | 34 | -5 | 223* | 116 | -72 | 180 | 45 | 104
CCc1nnc(NC(=O)CSc2ccc(-c3ccccc3OC)nn2)s1 | -3 | -17 | 5 | 83 | 67*[inhibitor] | 0 | 97 | -3 | 100
Cc1ccc(Cn2cccc(NS(C)(=O)=O)c2=O)cc1 | 0 | -9 | 0 | 100 | 101 | 24 | / | / | /
CCN(CC)CCN(C(=O)c1ccc(S(=O)(=O)N2CCCCC2)cc1)c1nc2cc3c(cc2s1)OCO3 | 2 | 18 | 63* | 127 | 132* | 0 | 132 | 31 | 110
Cc1ccc([N+](=O)[O-])cc1NC(=O)CN(C(=O)c1ccccc1Cl)C1CCCCC1 | -3 | -16 | 12 | 95 | 96 | -7 | / | / | /
COc1cccc2c(N/N=C/c3ccccc3)cc(C)nc12 | -3 | -19 | 1 | 102 | 100 | 16 | / | / | /
COc1ccccc1N(C)S(=O)(=O)c1ccc(C(=O)OCC(=O)Nc2ccccc2F)cc1 | -16 | -25 | -3 | 45*[inhibitor] | 46*[inhibitor] | -9 | 94 | 0 | 99
Cc1nc(N=C(N)N)nc2ccccc12 | -11 | 3 | -2 | 77 | 75*[inhibitor] | 4 | 107 | 19 | 101
COc1ccc(-c2nn(CCC(=O)O)cc2/C=C2\SC(N)=NC2=O)cc1OC | -1 | -8 | -21 | 99 | 111 | 3 | / | / | /
CC(C)(C)OC(=O)N1CCC(CC2CC(c3cccc(Br)c3)=NO2)(C(=O)NCC2CCCCC2)CC1 (stereo not drawn) | 1 | -36 | 35 | 108 | 108 | 9 | / | / | /
SMILES | MEKK2mut PB1 HTS | FID counter | T cruzi inh | MEKK2wt PB1 HTS | MEKK3 PB1 HTS | NS3 helicase inh | MEKK2wt confirm | MEKK2mut confirm | MEKK3-MEK5 inh
O=C(CNC(=O)c1ccc(Cl)cc1Cl)NCC1CCCO1 (stereo not drawn) | -3 | -9 | -8 | 96 | 101 | 4 | / | / | /
COCCCNC(=O)Cn1c(=O)n(Cc2ccc(C(=O)NCCc3ccc(OC)c(OC)c3)cc2)c(=O)c2ccccc21 | -8 | -52 | -7 | 74 | 79 | -9 | / | / | /
CCOC(=O)C1CCCN(S(=O)(=O)c2cccs2)C1 (stereo not drawn) | 7 | 2 | -1 | 114 | 122* | 1 | 97 | -7 | 97
Cc1cc(C)c(-n2c(SCc3nc4ccccc4s3)n[nH]c2=O)c(C)c1 | 24 | -37 | 23 | 107 | 130* | -3 | 83 | -16 | 84
Cc1ccc(/C=N/NC(=O)c2cccs2)o1 | 1 | 4 | -27 | 110 | 128* | 3 | 104 | 8 | 103
Cc1cc(C)c(NC(=O)CNC(=O)COC(=O)C2=COCCO2)c(C)c1 | / | / | -9 | / | / | / | / | / | /
CN(C)S(=O)(=O)N1CCN(c2ccc([N+](=O)[O-])c(N3CCCCC3)c2)CC1 | 2 | -16 | 21 | 104 | 106 | -4 | / | / | /
CCOc1ccccc1N(CC(=O)NCCSc1ccccc1)S(C)(=O)=O | 1 | -24 | 1 | 119 | 132* | -6 | 103 | 0 | 107
Cc1cc(-c2ccccc2)nc(N/N=C/c2ccc(O)cc2O)n1 | 6 | -8 | -4 | 111 | 108 | 4 | / | / | /
CCOC(=O)c1c(NC(=O)CNCC(O)CO)sc(C)c1C (stereo not drawn) | 0 | -10 | 11 | 101 | 101 | 3 | / | / | /
CCOc1ccc(CC(=O)N/N=C(\C)c2cccnc2)cc1 | 1 | -15 | 9 | 102 | 99 | 4 | / | / | /
COc1cccc2[nH]c3c(N4CCc5ccccc5C4)ncnc3c12 | 26 | 1 | 31 | 147* | 103 | 1 | 152 | 26 | 108
Cc1ccc(NC(=S)N2CCN(S(C)(=O)=O)CC2)cc1Cl | 7 | -8 | -14 | 103 | 102 | -2 | / | / | /
